A short description of assay [1]: Inhibition of rat intestinal alpha-glucosidase using p-nitrophenyl-alpha-D-glucopyranoside as substrate pretreated for 10 mins followed by substrate addition measured after 30 mins. In outline: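 Rat intestinal acetone powder (40 mg/mL in 100 mM PBS, pH 7) as enzyme source. Test agents were dissolved in PBS or MeOH–PBS (1:1), then preincubated with the enzyme for 10 min at 37 °C. p-Nitrophenyl-α-D-glucopyranoside was added (20 mM stock in PBS) and incubated for 30 min at 37 °C. Absorbance read at 405 nm; IC50 derived per earlier reports.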

Assay [2] concerns Mus musculus. Put plainly: Antihyperglycemic activity in ICR mouse assessed as reduction in postprandial blood glucose levels at 5 mg/kg, ig pretreated for 30 mins followed by oral sucrose challenge measured at 30 mins interval for 120 mins by OSTT. In kind it is functional, organism-based.
Assay [3] is filed under the species Rattus norvegicus. Put plainly: Potency index, ratio of acarbose IC50 to test compound IC50 for rat intestinal alpha-glucosidase.
Assay [4] has as its system Mus musculus. Put plainly: Antihyperglycemic activity in ig dosed ICR mouse assessed as reduction in postprandial blood glucose levels pretreated for 30 mins followed by oral sucrose challenge measured at 30 mins interval for 120 mins by OSTT. In kind it is functional, organism-based.
Assay [5] addresses T1, Alpha-glucosidase (Blautia obeum, UniProt A0A173Z7B1).
T1 sequence (A0A173Z7B1 whole entry): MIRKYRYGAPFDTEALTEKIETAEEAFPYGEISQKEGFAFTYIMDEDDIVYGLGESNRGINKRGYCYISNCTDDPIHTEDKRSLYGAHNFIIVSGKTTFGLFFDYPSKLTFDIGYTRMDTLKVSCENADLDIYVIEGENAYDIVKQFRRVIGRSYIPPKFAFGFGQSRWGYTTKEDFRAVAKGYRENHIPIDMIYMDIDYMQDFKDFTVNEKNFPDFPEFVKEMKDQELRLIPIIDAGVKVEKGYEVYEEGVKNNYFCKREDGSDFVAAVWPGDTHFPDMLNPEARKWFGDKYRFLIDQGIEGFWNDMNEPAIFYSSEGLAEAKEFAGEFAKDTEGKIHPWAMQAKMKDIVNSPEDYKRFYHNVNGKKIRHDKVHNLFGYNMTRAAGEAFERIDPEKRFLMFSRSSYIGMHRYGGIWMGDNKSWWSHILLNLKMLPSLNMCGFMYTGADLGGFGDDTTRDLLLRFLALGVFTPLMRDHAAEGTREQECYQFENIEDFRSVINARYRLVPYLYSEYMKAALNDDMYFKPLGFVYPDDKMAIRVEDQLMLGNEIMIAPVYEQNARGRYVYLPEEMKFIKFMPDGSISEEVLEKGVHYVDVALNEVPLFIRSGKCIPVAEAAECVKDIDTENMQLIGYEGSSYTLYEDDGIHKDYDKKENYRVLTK
Put plainly: Inhibition of recombinant Ruminococcus obeum ATCC 29174 alpha-glucosidase expressed in Escherichia coli BL21(DE3) using p-nitrophenyl-alpha-D-glucopyranoside as substrate pretreated for 10 mins followed by substrate addition measured after 3 hrs. Also noted: species or system Blautia obeum ATCC 29174. The essentials:
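Enzyme from E. coli BL21-DE3/pET12b grown in LB at 37 °C and induced with 0.5 mM IPTG for 8 h. Cells were sonicated in 50 mM bis-TRIS propane pH 8.0 and the lysate clarified. Enzyme (5.2 mg/mL) was preincubated with test agents for 10 min at 37 °C. pNP-α-glucoside was added (20 mM stock) and incubated for 3 h at 37 °C.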

Activity calls are given as the source filed them. The calls are words filed in the database; no cut-off is given here. Some results are limits rather than exact numbers.

Regarding `C[C@@H]1CC[C@@]23COC(=O)C2=C[C@@H](O[C@@H]2O[C@H](CO)[C@@H](O)[C@H](O)[C@H]2O)C[C@@H]3[C@]1(C)CCC1=CCOC1=O`, the IC50 in assay [1] was more than 10000 µM.
Same read-out and setting: then `COC1OC(=O)C=C1CC[C@]1(C)[C@H](C)CC[C@@]23COC(=O)C2=C[C@@H](O[C@@H]2O[C@H](CO)[C@@H](O)[C@H](O)[C@H]2O)C[C@@H]31` (stereo partly specified), with more than 10000 µM; and `CO[C@@H]1C=C(CC[C@]2(C)[C@H](C)CC[C@@]34COC(=O)C3=C[C@@H](O[C@@H]3O[C@H](CO)[C@@H](O)[C@H](O)[C@H]3O)C[C@@H]42)C(=O)O1`, with more than 10000 µM.
As for `C[C@H]1O[C@H](O[C@H]2[C@H](O)[C@@H](O)[C@@H](O[C@H]3[C@H](O)[C@@H](O)C(O)O[C@@H]3CO)O[C@@H]2CO)[C@H](O)[C@@H](O)[C@@H]1N[C@H]1C=C(CO)[C@@H](O)[C@H](O)[C@H]1O` (stereo partly specified) [ACARBOSE], the IC50 in assay [1] stood at 100 µM. For the same molecule, the outcome in assay [2] was Active.
As to `COc1cc(-c2cc(=O)c3c(O)c(O)c(OC)cc3o2)ccc1Oc1ccc(-c2cc(=O)c3c(O)c(O)c(OC)cc3o2)cc1OC`, the Ratio IC50 in assay [3] was 2.5. The IC50 in assay [1] came out at 39 µM.
In the case of `COc1ccc(-c2cc(=O)c3c(O)c(O)c(OC)cc3o2)cc1OC`, the IC50 in assay [1] came out at 1800 µM.
For the molecule `C[C@@H]1CC[C@@]23COC(=O)C2=C[C@@H](O[C@@H]2O[C@H](CO)[C@@H](O)[C@H](O)[C@H]2O)C[C@@H]3[C@]1(C)CCc1ccoc1`, the Activity result in assay [4] was “Dose-dependent effect”. Moreover, the figures for the IC50 in assay [1] and in assay [5] were 500 µM and 400 µM, respectively.
Taken in the same sequence, the figures for `COc1cc2oc(-c3ccc(O)c(O)c3)cc(=O)c2c(O)c1O` were “Dose-dependent effect”, 810 µM and 60 µM.
Regarding `O=c1cc(-c2ccc(O)cc2)oc2cc(O[C@@H]3O[C@H](CO)[C@@H](O)[C@H](O)[C@H]3O)cc(O)c12` [APIGETRIN], the half-inhibitory concentration (IC50) in assay [1] amounted to 200 µM.
On the same count and under the same terms, then `CC(=O)CC[C@]1(C)[C@H](C)CC[C@@]23COC(=O)C2=C[C@@H](O[C@@H]2O[C@H](CO)[C@@H](O)[C@H](O)[C@H]2O)C[C@@H]31`, with more than 10000 µM.

For orientation: IC50 means the concentration that inhibits the measured activity by half.

The values are drawn from ChEMBL document CHEMBL4118036, “α-Glucosidase Inhibitors from Salvia circinata” (J Nat Prod, 2017).
